Bioassay records deposited in PubChem by The Scripps Research Institute Molecular Screening Center.
HTR1E antagonist – antagonists of human 5-HT1E serotonin receptor. P28566. CHO 5-HT1E Ga15 NFAT-bla reporter, FRET, antagonist. inhibition, % at 6 µM. actives 0.99% (n = 65,000). AID 571;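 active = inhibition above a set limit, the mean inhibition across every tested compound plus 3 SD, cut at about 29% in these data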;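 note: signal is the 460 over 535 nm emission ratio of beta-lactamase substrate; 0% = agonist plus DMSO wells and 100% = wells without agonist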
S1P3 agonist – S1P3 (human) receptor agonism | Q99500 | S1P3 NFAT-BLA reporter cells, FRET ratio; relative to 1 µM S1P, basal subtracted | activation, % at 4.5 µM | actives 0.1% (n = 60,000) | AID 373;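 active = activation above the screen-wide mean plus 3 SD, cut at about 4.5% in these data, passing the limit was not always enough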
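Material: Human S1P3 NFAT-BLA reporter CHO cells | Incubation: Overnight plating, 4 h compound 37 °C, 2 h substrate RT | Signal: FRET β-lactamase substrate fluorescence, excitation 405 nm, 460/535 nm emission ratio, background-subtracted | Compound: 4.5 µM final, single dose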
S1P1 ag pot – S1P1 (human) agonism or agonism potentiation; S1P1 CRE-bla cells, forskolin, beta-lactamase FRET, potentiator mode; S1P1 agonist co-added at EC20, 2 nM; 100% = saturating reference agonist, 0% = basal; activation, % at 9.5 µM; P21453; actives 0.57% (n = 56,000);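 active = activation above a cutoff set at the mean activation of all tested compounds plus 3 SD, cut at about 54% in these data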;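 note: forskolin at 4 µM as EC80 and the EC20 agonist is SEW2871; 100% = SEW2871 at its EC100 plus forskolin at EC80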
Target sequence (P21453 whole entry, looked up): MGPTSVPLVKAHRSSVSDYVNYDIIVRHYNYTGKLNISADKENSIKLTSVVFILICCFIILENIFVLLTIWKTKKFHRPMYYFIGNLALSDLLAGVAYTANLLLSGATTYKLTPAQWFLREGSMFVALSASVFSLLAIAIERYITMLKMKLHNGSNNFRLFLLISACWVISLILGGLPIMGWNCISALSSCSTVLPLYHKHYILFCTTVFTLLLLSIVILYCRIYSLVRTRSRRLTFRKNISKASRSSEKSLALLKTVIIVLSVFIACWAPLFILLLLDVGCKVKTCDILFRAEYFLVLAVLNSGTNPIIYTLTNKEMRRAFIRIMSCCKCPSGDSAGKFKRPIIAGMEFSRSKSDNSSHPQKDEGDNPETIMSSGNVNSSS
5HT1E ag – 5-HT1E (human) receptor agonism. activation, % at 6 µM. actives 0.69% (n = 65,000). CHO 5-HT1E Ga15 NFAT-bla reporter, FRET; 0% DMSO wells, 100% control agonist wells;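 active = activation above a set limit, the screen-wide mean activation plus 3 SD, cut at about 8.5% in these data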;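 note: 100% = positive control agonist at 1 µM giving full maximal response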
5HT1a ag – activates the human 5-HT1a serotonin receptor; P08908; CHO 5-HT1a Ga15 NFAT-bla reporter, FRET ratio; 0% basal, 100% maximal reference agonist; activation, % at 10 µM; actives 0.56% (n = 65,000); AID 567;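 active = activation above the screen-wide mean activation plus 3 SD, cut at about 19% in these data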;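 note: 0% = DMSO wells and 100% = 5-CT at EC100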
5-HT1A blocker – 5-HT1a (human) receptor antagonism; P08908; CHO 5-HT1a Ga15 NFAT-bla reporter, antagonist mode; actives 0.68% (n = 62,000); inhibition, % at 10 µM;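 active = inhibition above the mean of all tested compounds plus 3 SD, cut at about 43% in these data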;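 note: receptor stimulated by 5-CT agonist at 100 nM near EC80; beta-lactamase reporter measured by ratiometric fluorescence of a cleavable substrate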
* hit, by the source's call; . = no result given. Compounds with a hit are over-represented: about 3% of the library has one in this group of screens.

SMILES	HTR1E antagonist	S1P3 agonist	S1P1 ag pot	5HT1E ag	5HT1a ag	5-HT1A blocker
N=c1sccn1CC(=O)Nc1ccccc1-c1ccccc1	-4	.	.	0	-4	14
CCOC(=O)Cn1c(=O)oc2cc(S(=O)(=O)Nc3ccc(N(CC)CC)cc3C)ccc21	12	0	-1	0	1	5
COc1ccccc1NS(=O)(=O)CC12CCC(CC1=O)C2(C)C (centres undefined)	1	-2	-6	-1	0	-10
CN(c1ccccc1)c1nc(N2CCCC2)nc(-n2ccnc2)n1	14	-2	0	0	1	53*
Fc1ccccc1/C=N/n1cnnc1	-8	-2	2	0	2	.
Cn1c(C(=O)NCCCN2CCCC2=O)cc2c(=O)n3ccccc3nc21	30*	1	2	0	0	3
Cc1ccc(Nc2nc(N)nc(CN3CCN(C(=O)c4ccco4)CC3)n2)cc1Cl	2	-1	-13	0	-4	-6
CCNc1c2c3c(cccc3n(C)c1=O)C(=O)c1ccccc1-2	21	-1	35	32*	3	11
CN1CCN(/C=N/c2c(C#N)cnn2Cc2ccccc2)CC1	2	0	-9	1	1	1
CCCc1cc(NCCN2CCOCC2)n2c(nc3ccccc32)c1C#N	-3	-2	-6	0	6	.
Cc1cc(N2CCOCC2)nc(NCc2ccccc2)n1	33*	-2	59*	0	-4	4
O=C(Nc1nccs1)c1ccc(S(=O)(=O)NCC2CCCCC2)cc1	8	-1	53*	0	-1	-5
CCNc1nc2c(c(=O)n(Cc3ccccc3)c(=O)n2C)n1Cc1ccccc1	0	0	-14	0	37*	0
C=CCc1ccccc1OCC(O)Cn1ccnc1C (centres undefined)	1	0	10	-1	-1	-4
COc1ccccc1OCC(O)Cn1c(=N)n(CCN2CCCCC2)c2ccccc21 (centres undefined)	6	.	.	-1	0	71*
Cn1c(NC(=O)c2cc(Br)ccc2Cl)cc(=O)n(C)c1=O	10	-1	3	0	-2	6
COc1ccccc1NC(=O)NCCCN1CCN(c2cccc(Cl)c2)CC1	-22	0	2	3	2	38
O=C(CN(C(=O)CSc1nnc(COc2ccccc2)o1)c1ccc(F)cc1)NC1CCCC1	-3	-1	21	0	40*	13
COc1cccc(-n2c(Cc3cc(=O)[nH]c(=O)[nH]3)nnc2SCC(=O)N2CCCCC2)c1	1	0	-23	0	-2	3
O=C(NC1CCCC1)C1C2C=CC3(CN(Cc4cccs4)C(=O)C13)O2 (centres undefined)	0	0	4	2	1	-5
CCC(c1nnnn1CS(=O)(=O)c1ccc(C)cc1)N1CCN(c2nc3ccccc3s2)CC1 (centres undefined)	-6	0	-8	0	4	9
COCCn1c(SCC(=O)OCc2ccccc2)nc2c1c(=O)[nH]c(=O)n2C	-8	-1	-13	-1	-5	9
CC(=O)Nc1c(C(=O)N2CCN(c3ncccn3)CC2)cnn1-c1ccccc1Cl	5	0	-28	0	-3	0
Cc1ccc(Cn2cccc(NC(=O)c3ccco3)c2=O)cc1	2	0	-11	0	0	8
COCc1c(C(=O)OCC(=O)N2c3ccccc3NC(=O)C2(C)C)oc2ccccc12	-6	0	-8	0	-4	2
SMILES	HTR1E antagonist	S1P3 agonist	S1P1 ag pot	5HT1E ag	5HT1a ag	5-HT1A blocker
CCOC(=O)CN1C(=O)C(C)(C)Oc2ccc(C(=O)Nc3ccccc3OC)cc21	3	0	90*	-2	1	-2
Fc1ccccc1N1CCN(C(c2cccs2)c2nnnn2CCc2ccccc2)CC1 (centres undefined)	20	-1	40	-1	-4	57*
O=c1c2ccccc2nc(SCc2cn3ccsc3n2)n1-c1ccc(F)cc1	37*	0	-21	0	6	19
c1coc(CNC2CCCCCCC2)c1	13	0	2	-1	42*	5
O=C1N2c3ccccc3CCc3cccc(c32)C1(O)C(F)(F)F (centres undefined)	29*	0	-4	-1	7	-21
C/C(Cl)=C\Cn1c(N2CCCCCC2)nc2c1c(=O)n(C)c(=O)n2C	35*	2	-9	-1	-1	17
COCCn1c(=O)[nH]c2cc(C(=O)NCCN3CCN(c4cccc(Cl)c4)CC3)ccc2c1=O	8	.	.	2	28*	23
CC(C)[C@H](NC(=O)OC(C)(C)C)c1nnc(S(=O)(=O)Cc2c(F)cccc2Cl)o1	67*	-1	18	1	5	79*
Cc1ccc2[nH]c3c(N4CCCCCC4)ncnc3c2c1	32*	-4	97*	0	2	.
c1ccc2c(N3CCCC3)nc(-c3ccncc3)nc2c1	0	0	-24	1	1	5
COc1ccc(-c2nnc(-c3cccs3)o2)cc1OC	-3	0	-19	2	2	-11
Cc1csc2nc(CNC(=O)c3ccco3)cn12	7	0	-42	11*	-3	-3
CC(=O)Nc1nc2n(n1)C(c1ccc(F)cc1)C=C(c1ccccc1)N2 (centres undefined)	25	0	30	-1	0	20
CNC(=O)c1nnn(Cc2ccccc2)c1NC(=O)C(F)(F)F	3	-1	6	0	-3	-10
Cn1c(=O)c(NCCO)c2c3c(cccc31)C(=O)c1ccccc1-2	14	.	.	1	0	6
Cc1ccc2c(c1)[nH]c1c(N3CCN(Cc4ccccc4)CC3)ncnc12	9	-2	133*	1	-1	24
CC(c1nnnn1C1CCCCC1)N(Cc1ccccc1)Cc1cccnc1 (centres undefined)	-8	-1	17	-1	2	25
O=C(CCn1c(=O)sc2ccccc21)NCCN1CCOCC1	-1	1	-22	1	-2	0
CCOc1ccc(-c2nnc(-c3ccco3)o2)cc1OCC	-1	0	99*	0	-2	-14
N#Cc1nc(COc2cccc(Cl)c2)oc1N1CCCC1	0	0	0	0	23*	3
COCCN(C(=O)Cc1cccs1)c1nnc(-c2cccnc2)s1	3	0	24	-1	-2	-13
